Key:
[1] = Antiinflammatory activity in mouse RAW264.7 cells assessed as inhibition of LPS-induced TNFalpha production at 50 uM after 24 hrs by ELISA relative to control; format: functional; details: RAW264.7, 24 h
Outline: (§1)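 RAW264.7 cells plated at 5 × 10^5/mL, pre-treated with samples at 100, 50, 10 or 1 µM, then stimulated with LPS (100 ng/mL) for 24 h. TNF-α in the medium measured by ELISA kit per manufacturer's instructions and quantified from a standard curve; silybin as positive control.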

[2] = Antiinflammatory activity in mouse RAW264.7 cells assessed as inhibition of LPS-induced nitric oxide production at 100 uM after 24 hrs by Griess assay relative to control; format: functional; details: RAW264.7, 24 h
Outline: (§2)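 RAW264.7 cells (5 × 10^5/mL) pre-treated with samples at 100, 50, 10 or 1 µM, then LPS (100 ng/mL) for 24 h. Nitrite in medium measured by mixing with equal volume Griess reagent (1% sulfanilamide in 5% H3PO4, 0.1% N-naphthyl-ethylenediamine), 10 min at 37 °C, absorbance 540 nm; quantified against NaNO2 standard curve; minocycline as positive control.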

[3] = species: Mus musculus; assay: Cytotoxicity against mouse RAW264.7 cells assessed as effect on cell viability at 100 uM preincubated for 1 hr followed by LPS stimulation measured after 24 hrs by MTT assay; format: toxicity, cell-based; details: raw264.7, 24 h
Outline: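 RAW264.7 cells in DMEM with 10% FBS and penicillin/streptomycin at 37 °C, 5% CO2, seeded 5 × 10^5 cells/well; treated with samples (100 µM) 1 h, then LPS (100 ng/mL) 24 h. MTT (0.25 mg/mL) added for 4 h; formazan read at 540 nm; untreated cells as control.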

[4] = Antiinflammatory activity in mouse RAW264.7 cells assessed as inhibition of LPS-induced nitric oxide production after 24 hrs by Griess assay; format: functional, cell-based; details: RAW264.7, 24 h; outline: as §2
[5] = Antioxidant activity assessed as ferric ion reducing activity by measuring Fe2+ levels using fe3+-TPTZ at 1500 ug/ml after 30 mins by FRAP assay; format: functional
Outline: (§3)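 FRAP reagent: 300 mM acetate buffer pH 3.6, 10 mM TPTZ in 40 mM HCl, 20 mM FeCl3. Sample (3000, 1500, 750, 375 µg/mL solutions) mixed with reagent, 30 min at 37 °C, absorbance 593 nm. Values expressed as µM Fe2+ from FeSO4 calibration curve (5–450 µM).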

[6] = Antiinflammatory activity in mouse RAW264.7 cells assessed as inhibition of LPS-induced TNFalpha production after 24 hrs by ELISA; format: functional, cell-based; details: RAW264.7, 24 h; outline: as §1
[7] = Antiinflammatory activity in mouse RAW264.7 cells assessed as inhibition of LPS-induced TNFalpha production at 1 uM after 24 hrs by ELISA relative to control; format: functional; details: RAW264.7, 24 h; outline: as §1
[8] = Antiinflammatory activity in mouse RAW264.7 cells assessed as inhibition of LPS-induced nitric oxide production at 50 uM after 24 hrs by Griess assay relative to control; format: functional; details: RAW264.7, 24 h; outline: as §2
[9] = Antioxidant activity assessed as ABTS radical scavenging activity after 30 mins; format: functional
Outline: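 ABTS radical generated by 7 mM ABTS plus 2.4 mM potassium persulfate, 12 h dark at room temperature, diluted in ethanol to OD 0.700 at 734 nm. Samples at several concentrations mixed with ABTS+ solution, 30 min at 37 °C, read at 734 nm; ethanol blank; percent scavenging calculated relative to blank.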

[10] = Antiinflammatory activity in mouse RAW264.7 cells assessed as inhibition of LPS-induced TNFalpha production at 100 uM after 24 hrs by ELISA relative to control; format: functional; details: RAW264.7, 24 h; outline: as §1
[11] = Antioxidant activity assessed as DPPH radical scavenging activity incubated in dark for 30 mins; format: functional
Outline: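 Samples (0.4 mM stock, 5–40 µL series) and DPPH (2 mM stock, 20 µL) in ethanol, made to 200 µL with ethanol; incubated 30 min in dark at 37 °C; absorbance at 517 nm. Ethanol replaced sample as blank.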

[12] = Antiinflammatory activity in mouse RAW264.7 cells assessed as inhibition of LPS-induced nitric oxide production at 1 uM after 24 hrs by Griess assay relative to control; format: functional; details: RAW264.7, 24 h; outline: as §2
[13] = Antioxidant activity assessed as ferric ion reducing activity by measuring Fe2+ levels using fe3+-TPTZ at 3000 ug/ml after 30 mins by FRAP assay; format: functional; outline: as §3
[14] = Antioxidant activity assessed as ferric ion reducing activity by measuring Fe2+ levels using fe3+-TPTZ at 750 ug/ml after 30 mins by FRAP assay; format: functional; outline: as §3
[15] = Antiinflammatory activity in mouse RAW264.7 cells assessed as inhibition of LPS-induced nitric oxide production at 10 uM after 24 hrs by Griess assay relative to control; format: functional; details: RAW264.7, 24 h; outline: as §2
[16] = Antiinflammatory activity in mouse RAW264.7 cells assessed as inhibition of LPS-induced TNFalpha production at 10 uM after 24 hrs by ELISA relative to control; format: functional; details: RAW264.7, 24 h; outline: as §1
[17] = Antioxidant activity assessed as ferric ion reducing activity by measuring Fe2+ levels using fe3+-TPTZ at 375 ug/ml after 30 mins by FRAP assay; format: functional; outline: as §3

| IC50 [4] [µM] | IC50 [6] [µM] | IC50 [9] [µM] | IC50 [11] [µM] | Compound | inhibition at 50 µM [1] [%] | inhibition at 100 µM [2] [%] | Activity [3] | Activity [5] [µmol/L] | inhibition at 1 µM [7] [%] | inhibition at 50 µM [8] [%] | inhibition at 100 µM [10] [%] | inhibition at 1 µM [12] [%] | Activity [13] [µmol/L] | Activity [14] [µmol/L] | inhibition at 10 µM [15] [%] | inhibition at 10 µM [16] [%] | Activity [17] [µmol/L] |
| --- | --- | --- | --- | --- | --- | --- | --- | --- | --- | --- | --- | --- | --- | --- | --- | --- | --- |
| > 100 | 94.2 | 10.7 | 89 | COc1cc([C@@H](O)[C@@H](CO)Oc2ccc([C@@H](O)[C@H](O)CO)cc2OC)ccc1O | 30.8 | 4.4 | Non-Toxic | 26 | 2.4 | 2.6 | 52.5 | -1.2 | 66.3 | 18.5 | -2.9 | 21.2 | 12 |
| 80.5 | > 100 | 6.3 | 81.6 | CCO[C@H](c1ccc(O[C@@H](CO)[C@@H](OC)c2ccc(O)c(OC)c2)c(OC)c1)[C@H](CO)c1ccc(O)c(OC)c1 | 13.2 | 56.2 | Non-Toxic | 99.2 | 0.2 | 37.2 | 22.5 | 2.5 | 129 | 66.3 | 16.1 | 2.1 | 34.5 |
